Columns and labels:
[1] = system: Coxsackie virus B5 (CVB5); experiment: MTT/CPE antiviral assay, compound treatment before virus infection; type: cell-based
Method in brief: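 HEp-2 cells pretreated with twofold serial dilutions in MEM for 24 h at 37°C, 5% CO2. Compound then removed and cells washed twice with PBS before challenge with 100 TCID50/0.1 ml CVB5 for 1 h. After two more washes, cells kept in test medium until CPE appeared; scored microscopically and by MTT. IC50 and TI (CC50/IC50); mean ± SD of three experiments.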

[2] = system: Coxsackie virus B5 (CVB5); experiment: MTT/CPE antiviral assay, compound treatment after virus infection; type: cell-based; settings: for IC50: Enterovirus B
Method in brief: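 Confluent HEp-2 monolayers infected with CVB5 at 100 TCID50/0.1 ml for 1 h, washed with PBS, then overlaid with twofold serial dilutions in 2% serum test medium, dosed daily. CPE scored by light microscopy and quantified by MTT (OD 540/690 nm). IC50 derived, TI = CC50/IC50; mean ± SD from three independent experiments.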

[3] = system: Coxsackie virus B5 (CVB5); experiment: Virucidal assay; type: cell-based; settings: Enterovirus B, B5|CVB5, HEp-2, 1 h
Method in brief: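 CVB5 suspension mixed with twofold serial dilutions (0.5 to 20 μg/ml) for 1 h at 37°C, then added to confluent HEp-2 cells for 1 h. Inoculum removed, cells rinsed with PBS and incubated in test medium. CPE scored by microscopy and MTT; IC50 derived as mean ± SD of three independent experiments.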

[4] = MTT cytotoxicity assay; type: cell-based; settings: human, HEp-2 cells (uninfected)
Method in brief: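 HEp-2 cells seeded at 2 × 10⁴/well and grown to subconfluence, then given serial twofold dilutions in test medium with 2% serum; four uninfected wells per dilution; compound re-added daily; controls had 0.05% DMSO. Read-out: MTT (5 mg/ml in PBS, 4 h), formazan dissolved in DMSO, OD at 540/690 nm. Expressed as % of untreated; CC50 derived; dilutions in triplicate.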

[5] = system: CVB5 RNA; experiment: Semi-quantitative detection of viral RNA by RT-PCR; type: cell-based, Coxsackie virus B5; settings: cells treated after infection with 0.3-40 μg/ml
[6] = system: Coxsackie virus B5 (CVB5); experiment: Coxsackie virus B5 infection in mice; type: in vivo, BALB/c mice; settings: for mean virus yield of hearts: plaque assay
[7] = Storage stability of compound preparations; type: physicochemical; settings: DMSO/test medium preparations; freezing and short-term storage (1 month at 4°C)
[8] = system: mice; settings: single-dose oral administration; cited from earlier work
[9] = system: rats; settings: single-dose oral administration; cited from earlier work
[10] = system: guinea pigs; settings: single-dose oral administration; cited from earlier work
[11] = system: animals; settings: cited from earlier work
[12] = cited from earlier work

What does the source list for `CCOC(=O)c1c(CSc2ccccc2)n(C)c2cc(Br)c(O)c(CN(C)C)c12.Cl.O` [Arbidol, ethyl-6-bromo-4-[(dimethylamino)-methyl]-5-hydroxy-1-methyl-2-[(phenylthio)methyl]-indole-3-carboxylate hydrochloride monohydrate]?
IC50 ([1]; Enterovirus B, B5|CVB5, HEp-2): 30.3 ± 1.6 µg/mL; TI (CC50/IC50) ([1]; drug added before infection, HEp-2 cells): 2.7; IC50 ([2]; B5|CVB5, HEp-2): 6.62 ± 1.1 µg/mL; IC50 ([2]; B5|CVB5, read-out: 50% inhibitory concentration (IC50), CPE of CVB5): 2.66 to 6.62 µg/mL; TI (CC50/IC50) ([2]; drug added after infection, HEp-2 cells): 12.45; IC50 [3]: 2.66 ± 0.4 µg/mL; CC50 [4]: 82.1 µg/mL; ratio of CVB5 RNA to β-actin (RT-PCR) [5]: decreased with increasing dose; lung index vs viral control group ([6]; 25 mg/kg body weight/day p.o.): significantly lower; mean virus yield of hearts ([6]; 25 mg/kg body weight/day p.o. for 6 days): 10^3 viral plaques/heart; survival by day 30 ([6]; 25 mg/kg body weight/day p.o., eight mice per group): half of them had survived; clinical observations during the 30-day period ([6]; 50 mg/kg body weight/day p.o.): did not show abnormalities; lung index vs normal group ([6]; 50 mg/kg body weight/day p.o.): no significant difference; lung index vs viral control group ([6]; 50 mg/kg body weight/day p.o.): significantly lower; mean virus yield of hearts ([6]; 50 mg/kg body weight/day p.o. for 6 days): 10^2 viral plaques/heart; survival rate ([6]; 50 mg/kg body weight/day p.o. once a day for 6 days): significantly enhanced; body weight ([6]; 50 mg/kg body weight/day p.o., 30-day period): slight weight loss; efficacy of preparations upon storage [7]: did not appear to change; LD50 (50% lethal dose) [8]: 687 mg/kg; LD50 (50% lethal dose) [9]: 3,000 mg/kg; LD50 (50% lethal dose) [10]: 4,000 mg/kg; pathologic changes on long-term intake ([11]; animals, clinical, hematological, biochemical, pathological data): did not show pathologic changes; mutagenic or teratogenic activity ([11]; at therapeutic doses): no mutagenic or teratogenic activity; half-life in cultured cells [12]: about 18 h

From PMC7086808 (Archives of Virology, 2009)
